PKA kinase inh – inhibitors of human protein kinase A. P17612. 65,000 tested, 0.1% active. PKA Kemptide phosphorylation, Kinase-Glo ATP luminescence. AID 524. inhibition, % at 6 µM;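 active means inhibition above the screen-wide mean inhibition plus 3 SD, cut at about 21% in these data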
JNK3 inh – JNK3 (human) kinase inhibition; purified JNK3 kinase activity, HTS; P53779; inhibition, % at 8 µM; 60,000 tested, 0.61% active; in the data active means inhibition above about 17%;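 further: 0% = DMSO and 100% = reference inhibitor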
RORA act – RORA (human) activation. CHO-K1 Gal4-RORA LBD luciferase reporter, luminescence; percent increase over mock-subtracted basal signal. activation, % at 10 µM. P35398. 65,000 tested, 1.5% active;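 active means activation above the mean of all tested compounds plus 3 SD, cut at about 49% in these data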;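 further: 0% = DMSO-treated RORA cells and 100% = added signal equal to DMSO minus mock-transfected cells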
SF1 activator – activates the human nuclear receptor SF-1. Q13285. CHO-K1 Gal4-SF-1 LBD luciferase reporter; % increase over DMSO SF-1-specific signal. activation, % at 10 µM. 65,000 tested, 1.9% active;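 active means activation above the mean activation of all tested compounds plus 3 SD, cut at about 50% in these data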
Target sequence (Q13285 whole entry, looked up, the tested form may be a part): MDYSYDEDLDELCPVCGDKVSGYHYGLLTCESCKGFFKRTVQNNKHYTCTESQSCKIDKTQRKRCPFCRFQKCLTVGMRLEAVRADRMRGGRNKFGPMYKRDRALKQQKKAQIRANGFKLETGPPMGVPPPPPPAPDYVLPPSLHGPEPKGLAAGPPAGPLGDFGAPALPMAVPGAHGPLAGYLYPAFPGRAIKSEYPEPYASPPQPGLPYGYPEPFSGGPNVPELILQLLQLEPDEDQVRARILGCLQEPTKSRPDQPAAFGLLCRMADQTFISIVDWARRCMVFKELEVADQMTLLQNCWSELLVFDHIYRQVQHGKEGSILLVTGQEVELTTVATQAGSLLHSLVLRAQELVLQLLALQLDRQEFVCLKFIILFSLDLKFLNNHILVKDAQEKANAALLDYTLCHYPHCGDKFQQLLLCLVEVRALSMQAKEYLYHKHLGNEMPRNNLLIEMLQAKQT
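Material: Gal4–SF-1 LBD one-hybrid luciferase reporter in CHO-K1 cells | Amount: 4,000 cells per well | Compound dosing: 10 µM single point, 1% DMSO | Schedule: 20 h compound treatment, 37 °C | Measured by: SteadyLite luciferase luminescence | Evaluation: Percent activation versus DMSO | Control set: DMSO-treated SF-1-transfected cells as negative, DMSO-treated mock-transfected cells lacking SF-1 as background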
Htt clearance – compounds clearing mutant huntingtin protein; HeLa Exon1htt(103Q)mCFP, aggregate imaging; zero = plate's median compound well; inhibition, % at 1.5 µM; 47,000 tested, 0.42% active;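 active means inhibition of aggregate fluorescence above about 70%, also judged a hit by eye on the cell image, limit read from the data, passing the limit was not always enough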;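 further: cells exposed to compound for three days before fixation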
ROCK2 inh – inhibitors of human Rho kinase 2; O75116; purified ROCK2, Kinase-Glo ATP depletion luminescence; inhibition, % at 6 µM; 60,000 tested, 0.35% active; AID 604;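 active means inhibition above the screen-wide mean inhibition plus 3 SD, cut at about 18% in these data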;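 further: plate controls were DMSO wells for no effect and Y-27632 control wells after no-enzyme background subtraction for full effect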
Starred values were filed as active, the others as inactive; . = no result given. A selection: hits, their analogues and other compounds. The true share with any hit is near 2.9%.

SMILES	PKA kinase inh	JNK3 inh	RORA act	SF1 activator	Htt clearance	ROCK2 inh
N=c1c2c3c(sc2nc2n1CCCCC2)CCCCC3	2	.	36	13	.	.
O=c1[nH]c2cc3c(cc2cc1C(c1nnnn1CC1CCCO1)N1CCCCCC1)OCCO3 (stereo unspecified)	.	.	.	.	27	.
N#CCCn1nc(-c2ccccc2)cc1Nc1ccccc1NC(=O)c1cccs1	10	.	-2	17	.	.
O=C(c1coc(=O)c2ccccc12)N1CCN(Cc2ccccc2)CC1	5	-1	-9	3	.	2
O=C(CSc1n[nH]c(-c2ccncc2)n1)c1ccccc1	43*	-4	0	4	-7	105*
CCCn1c(-c2cccs2)nc2nc3ccccc3nc21	.	.	.	.	29	.
CCOC(=O)N=S(=O)(Oc1ccc([N+](=O)[O-])cc1)c1ccccc1 (stereo unspecified)	.	.	.	.	78*	.
CC(C)/C=C1\CCCCC1N(C)C(=O)NC(C)C (stereo unspecified)	9	-4	-7	-6	4	6
O=C(NC1=NCCS1)Nc1ccccc1	1	-10	44	86*	15	-4
COc1cccc(-c2nn(C)c3sc(C(=O)Nc4ccc5c(c4)OCCO5)cc23)c1	8	13	56*	80*	.	9
CC1(C)NC(=O)N(CC(O)CN2CCCCC2)C1=O (stereo unspecified)	-1	4	9	51*	-75	5
Cc1ncsc1C(=O)Nc1nc2c(s1)CC(C)CC2 (stereo unspecified)	2	5	56*	62*	-10	-2
COc1ccc(Cl)cc1N(CC(=O)Nc1ccc2c(c1)OCCO2)S(C)(=O)=O	-7	3	-10	-9	19	0
O=C(NCC1CCCO1)c1ccc2nc(N3CCCCC3)sc2c1 (stereo unspecified)	10	6	59*	54*	.	0
CCOC(=O)c1[nH]c(C)c(C(=O)NCCC2=CCCCC2)c1C	1	-9	1	24	.	0
Cc1c(C(=O)Nc2ccccn2)oc2ccccc12	12	-1	40	69*	.	6
COc1ccc(NC(=O)c2cc(C(C)C)on2)cc1OC	1	-5	43	7	34	-1
c1ccc(-n2ncc3c(NCCCN4CCOCC4)ncnc32)cc1	6	-1	26	43	-65	4
Cc1cc(C)cc(-c2nc(-c3ccncc3)no2)c1	-2	-12	42	90*	.	-4
Cc1nc2sc3c(c2c(=O)o1)CCCC3	4	7	6	9	12	2
N#Cc1cccc(NC(=O)NCCc2c[nH]c3ccccc23)c1	8	-2	4	-42	.	22*
COCCn1c(C)cc(C(=O)COC(=O)C23CC4CC(CC(O)(C4)C2)C3)c1C	3	-7	13	77*	-14	-2
O=C(Nc1ccc2c(c1)OCO2)c1ccc(Br)s1	10	-4	69*	49	-5	4
Nc1ccccc1NC1=CC(=O)CC(c2ccco2)C1 (stereo unspecified)	-12	-7	21	5	.	-16
Cc1ccc(C2CC(c3ccco3)n3ncnc3N2)cc1 (stereo unspecified)	.	.	.	.	38	.
SMILES	PKA kinase inh	JNK3 inh	RORA act	SF1 activator	Htt clearance	ROCK2 inh
CCSc1nncn1/N=C/c1ccc(OC)c(OC)c1	4	-4	23	44	.	6
COc1ccc(-c2noc(-c3ccccc3-c3ccccc3)n2)cc1	.	.	.	.	46	.
CCOc1ccc(/C(=N\O)C(C)NO)cc1 (stereo unspecified)	5	1	-10	17	36	2
Cn1nnc(NC(=O)c2ccc3ccccc3c2)n1	.	.	.	.	-73	.
Fc1cccc(Nc2ncnc3c2cnn3-c2ccccc2)c1	4	7	102*	57*	.	5
CC(=NCc1ccncc1)C1=C(O)c2ccccc2C1=O	.	.	.	.	-143	.
N#CCCNc1ccc(OCCC#N)cc1	-4	-2	2	-7	.	-3
CCn1c2ccccc2c2nnc(SCC(=O)NC(C(=O)OC)C(C)C)nc21 (stereo unspecified)	13	2	-19	-3	.	6
CCOC(=O)C1=C(O)/C(=C\c2ccc(CNC(=O)C(=O)Nc3ccc(C)c(C)c3)o2)N=C1C	.	.	.	.	18	.
Brc1cccc(-c2nc(-c3ccncc3)no2)c1	0	-7	47	60*	.	-4
Fc1ccccc1N1CCN(c2ncnc3[nH]ncc23)CC1	28*	4	-20	-9	.	14
COCCN1Cc2cccc(C(=O)NCc3ccc4c(c3)OCO4)c2C1=O	-3	23*	-15	-15	.	-2
CCCCc1c(O)n2c(nc3ccccc32)[nH]c1=O	10	3	-12	-1	19	7
CCC(=O)Nc1ccc2nc(C3CC3)n(Cc3ccccc3)c(=O)c2c1	6	4	24	63*	.	2
CCc1ccc(OCc2nnc(SCCN3CCOCC3)n2C)cc1	2	-4	4	8	.	8
O=C1C(C=NCc2ccccn2)=C(O)c2ccccc21	5	9	47	55*	.	4
c1ccn2c(SCc3ccc4c(c3)OCCO4)nnc2c1	5	-2	57*	40	.	2
CCCC(=O)Nc1ccc(NC(=O)c2cccs2)cn1	7	.	8	18	-15	.
CCOc1ccc(-c2nc(N)ncc2Oc2cccc(OC)c2)c(O)c1	.	.	.	.	-20	.
O=C(Cn1cnc2ccccc2c1=O)Nc1ccc(-c2nnc3n2CCCCC3)cc1	3	30*	0	-9	-1	3
Nc1c(C(=O)NCc2ccco2)nnn1-c1ccccc1	4	3	9	55*	5	-2
O=c1sc(Nc2ccccc2)nc2ccsc12	4	.	70*	56*	.	.
O=C(c1ccc(Cl)cc1)c1oc2ccccc2c1CS(=O)c1ccccc1 (stereo unspecified)	.	.	.	.	-21	.
CC1=CC(C)(C)N=C(Nc2ccc(C)cc2)S1	8	0	3	22	.	2
COc1ccc(-c2cc3nc4c(c(=O)n3[nH]2)CCC4)cc1	10	5	54*	63*	.	6
SMILES	PKA kinase inh	JNK3 inh	RORA act	SF1 activator	Htt clearance	ROCK2 inh
Cc1ccc(NC(=O)NCCN2C(=O)C3C4C=CC(C4)C3C2=O)cc1 (stereo unspecified)	2	-5	74*	98*	.	5
O=c1c2c3c(sc2nc2n1CCCS2)CCCC3	5	0	39	71*	43	4
Cc1cccc(-n2nc(C)cc2N)c1	.	.	.	.	27	.
CCCc1cc(=O)n2[nH]c(-c3ccc(Br)cc3)cc2n1	12	4	38	112*	3	4
O=C(c1ccc(CS(=O)(=O)c2cccc(C(F)(F)F)c2)o1)N1CCN(c2ccccn2)CC1	-3	-6	23	-8	.	-5
CC(=O)c1c[nH]c2ccc(C)cc2c1=O	11	.	0	-10	-6	.

High-throughput results deposited in PubChem by several laboratories.
